Laboratory results: PubChem BioAssay AID651651 (Broad Institute, 2012)
The source made the active and inactive calls.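 How the source made its calls: active means signal-lowering compounds whose fitted half-effect concentration is no more than twice the top tested dose; inconclusive means flat curve with 30 to 70% inhibition, or poor fit; inactive means the rest.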

test: quencher artefacts in RAD54 branch migration readout – biochemical, Cy5 label, cherry-picked samples, artefact control for RAD54 inhibitor project, dose response (AID 651651); conditions: Cy5 DNA fluorescence quench counter-screen; series mostly up to 50 µM; activity change, negative = inhibition: at the top concentration
Outline: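 Material: human RAD54 protein; quantity: 30 nM RAD54 in the enzyme mix; dosing: pinned compound dose series, 10 mM stock solutions; incubation: 60 min reaction at room temperature after substrate addition; measured by: fluorescence of the Cy5-labelled DNA substrate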

Row | Compound | activity change, negative = inhibition
1 | CN(C)c1ccc2c(c1)[C@@H]1C[C@H](CC(=O)NCCN3CCCCC3)O[C@H](CO)[C@@H]1O2 | -7.07% (inactive)
2 | COc1ccc(S(=O)(=O)N(C)C[C@@H]2Oc3ccc(NC(=O)Nc4ccc5c(c4)OCO5)cc3C(=O)N([C@H](C)CO)C[C@H]2C)cc1 | -2.96% (inactive)
3 | Cc1cc(C(=O)Nc2cccc3c2O[C@H](CN(C)Cc2ccc(C(F)(F)F)cc2)[C@@H](C)CN([C@H](C)CO)C3=O)n(C)n1 | -0.835% (inactive)
4 | COc1ccc(CN(C)C[C@@H]2Oc3ccc(NC(=O)NC(C)C)cc3C(=O)N([C@@H](C)CO)C[C@H]2C)cc1 | 5.61% (inactive)
5 | COc1ccc(CN(C)C[C@@H]2Oc3ccc(NC(=O)NC4CCCCC4)cc3C(=O)N([C@@H](C)CO)C[C@H]2C)cc1 | 1.54% (inactive)
6 | COc1ccc(S(=O)(=O)Nc2ccc3c(c2)[C@@H]2C[C@H](CC(=O)NCC4CC4)O[C@H](CO)[C@@H]2O3)cc1 | 0.179% (inactive)
7 | CN(C)c1ccc2c(c1)[C@H]1C[C@H](CC(=O)NCCN3CCCCC3)O[C@@H](CO)[C@H]1O2 | 0.661% (inactive)
8 | COc1ccc(CN(C)C[C@@H]2Oc3ccc(NC(=O)Nc4ccccc4)cc3C(=O)N([C@@H](C)CO)C[C@H]2C)cc1 | 0.045% (inactive)
9 | C[C@@H]1CCCCO[C@@H](CN(C)S(C)(=O)=O)[C@H](C)CN([C@H](C)CO)C(=O)c2cc(NC(=O)Nc3ccc4c(c3)OCO4)ccc2O1 | 4.79% (inactive)
10 | Cc1noc(C)c1NC(=O)Nc1ccc2c(c1)C(=O)N([C@@H](C)CO)C[C@@H](C)[C@H](CN(C)C(=O)Nc1cccc3ccccc13)O2 | 1.39% (inactive)
11 | CN1CCN(C(=O)C[C@H]2C[C@@H]3c4cc(NC(=O)Cc5ccncc5)ccc4O[C@@H]3[C@@H](CO)O2)CC1 | -3.75% (inactive)
12 | O=C(C[C@@H]1C[C@H]2c3cc(NC(=O)CC4CC4)ccc3O[C@H]2[C@@H](CO)O1)NCc1ccc(Cl)cc1 | -16.4% (inactive)
13 | CO[C@@H]1CN(C)C(=O)c2ccc(NC(C)=O)cc2OC[C@@H](C)N(C(=O)c2ccccn2)C[C@H]1C | -8.93% [at 46 µM] (inactive)
14 | Cc1ccc(S(=O)(=O)N(C)C[C@@H]2Oc3ccc(NC(=O)NC(C)C)cc3C(=O)N([C@H](C)CO)C[C@H]2C)cc1 | -17.6% (inactive)
15 | COc1ccc(S(=O)(=O)N(C)C[C@@H]2Oc3ccc(NC(=O)Nc4c(C)noc4C)cc3CC(=O)N([C@@H](C)CO)C[C@@H]2C)cc1 | -4.66% (inactive)
16 | C[C@@H]1CN([C@H](C)CO)C(=O)c2cc(NC(=O)Nc3ccc4c(c3)OCO4)ccc2O[C@H]1CN(C)Cc1ccc2c(c1)OCO2 | 3.73% (inactive)
17 | C[C@H](NC(=O)C[C@H]1C[C@H]2c3cc(NC(=O)c4cccnc4)ccc3O[C@H]2[C@@H](CO)O1)c1ccccc1 | -2.79% (inactive)
18 | COc1ccc(CN(C)C[C@@H]2Oc3ccc(NC(=O)Nc4ccc5c(c4)OCO5)cc3C(=O)N([C@H](C)CO)C[C@H]2C)cc1 | -3.25% (inactive)
19 | COc1cccc(S(=O)(=O)N2CCCCN3[C@@H](CO)[C@H](c4ccc(C#CCC(C)C)cc4)[C@@H]3C2)c1 | -10.1% (inactive)
20 | COc1ccc(-c2ccc3c(c2)O[C@H](CN(C)C(C)=O)[C@H](C)CN([C@@H](C)CO)S3(=O)=O)cc1 | -7.1% (inactive)
21 | COCC(=O)Nc1ccc2c(c1)[C@H]1C[C@@H](CC(=O)NCc3ccccc3F)O[C@H](CO)[C@H]1O2 | -6.26% (inactive)
22 | O=S(=O)(c1ccccc1)N1CCCCN2[C@H](CO)[C@H](c3ccc(C#CC4CCCC4)cc3)[C@@H]2C1 | -7.42% (inactive)
23 | COc1ccc(CN(C)C[C@@H]2Oc3ccc(NC(=O)Nc4ccc(OC)cc4)cc3C(=O)N([C@@H](C)CO)C[C@H]2C)cc1 | -9.24% (inactive)
24 | C[C@@H]1CN([C@H](C)CO)C(=O)c2cc(NC(=O)Nc3ccc4c(c3)OCO4)ccc2O[C@H]1CN(C)C(=O)Nc1cccc2ccccc12 | 0.117% [at 46 µM] (inactive)
25 | C/C=C/c1ccc([C@@H]2[C@@H](CO)N3CCCCN(C(=O)Nc4ccc(F)cc4)C[C@H]23)cc1 | -8.63% (inactive)
26 | CC(C)NC(=O)Nc1ccc2c(c1)C(=O)N([C@H](C)CO)C[C@@H](C)[C@H](CN(C)S(=O)(=O)c1ccc(Cl)cc1)O2 | -6.47% (inactive)
27 | COc1ccc(NC(=O)Nc2ccc3c(c2)CC(=O)N([C@H](C)CO)C[C@H](C)[C@H](CN(C)S(=O)(=O)c2ccc(OC)cc2)O3)cc1 | 0.589% (inactive)
28 | COc1ccc(CN(C)C[C@@H]2Oc3ccc(NC(=O)Nc4ccc(OC)cc4)cc3C(=O)N([C@H](C)CO)C[C@H]2C)cc1 | -7.79% (inactive)
29 | C[C@@H]1CN([C@@H](C)CO)C(=O)c2cc(NS(=O)(=O)c3cccs3)ccc2O[C@@H]1CN(C)C(=O)Nc1cccc2ccccc12 | 2.94% (inactive)
30 | COc1ccc(CN(C)C[C@@H]2Oc3ccc(NC(=O)Nc4ccc5c(c4)OCO5)cc3C(=O)N([C@@H](C)CO)C[C@H]2C)cc1 | -2.31% (inactive)
